Measurements published in ChEMBL document CHEMBL1687804, “Comparative efficacies of human simulated exposures of telavancin and vancomycin against methicillin-resistant Staphylococcus aureus with a range of vancomycin MICs in a murine pneumonia model” (Antimicrob Agents Chemother, 2010).
In brackets after ≈: the same amount, converted by molar mass. Activity calls are given as the source filed them. The calls are words filed in the database; no cut-off is given here.

Experiments:
[1] = test system: Staphylococcus aureus; experiment: Antibacterial activity against hospital-associated methicillin-resistant Staphylococcus aureus isolate 152 by broth microdilution assay; assay type: functional
In short: (§1)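 MIC by broth microdilution using dry-form panels, run in triplicate per isolate; modal MIC reported. Isolates were stored at −80°C in skim milk and subcultured twice on Trypticase soy agar with 5% sheep blood at 35°C before use.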

[2] = test system: Staphylococcus aureus; experiment: Antibacterial activity against hospital-associated methicillin-resistant Staphylococcus aureus isolate 56 (494) by broth microdilution assay; assay type: functional; in short: as §1
[3] = test system: Staphylococcus aureus; experiment: Antibacterial activity against community-associated methicillin-resistant Staphylococcus aureus isolate 156 by broth microdilution assay; assay type: functional; in short: as §1
[4] = test system: Staphylococcus aureus; experiment: Antibacterial activity against community-associated methicillin-resistant Staphylococcus aureus isolate 145 by broth microdilution assay; assay type: functional; in short: as §1
[5] = test system: Staphylococcus aureus; experiment: Antibacterial activity against hospital-associated methicillin-resistant Staphylococcus aureus isolate 336 by broth microdilution assay; assay type: functional; in short: as §1
[6] = test system: Staphylococcus aureus; experiment: Antibacterial activity against hospital-associated methicillin-resistant Staphylococcus aureus isolate 360 by broth microdilution assay; assay type: functional; in short: as §1
[7] = test system: Staphylococcus aureus; experiment: Antibacterial activity against hospital-associated methicillin-resistant Staphylococcus aureus isolate 412 by broth microdilution assay; assay type: functional; in short: as §1
[8] = test system: Staphylococcus aureus; experiment: Antibacterial activity against vancomycin-heteroresistant Staphylococcus aureus isolate 38 (Mu3) by broth microdilution assay; assay type: functional; in short: as §1
[9] = test system: Staphylococcus aureus; experiment: Antibacterial activity against vancomycin-heteroresistant Staphylococcus aureus isolate 443 by broth microdilution assay; assay type: functional; in short: as §1
[10] = test system: Staphylococcus aureus; experiment: Antibacterial activity against vancomycin-intermediate Staphylococcus aureus isolate 435 by broth microdilution assay; assay type: functional; in short: as §1
[11] = test system: Staphylococcus aureus; experiment: Antibacterial activity against vancomycin-intermediate Staphylococcus aureus isolate 440 (A6298) by broth microdilution assay; assay type: functional; in short: as §1
[12] = test system: Staphylococcus aureus; experiment: Antibacterial activity against vancomycin-intermediate Staphylococcus aureus isolate 453 (NRS23) by broth microdilution assay; assay type: functional; in short: as §1
[13] = test system: Staphylococcus aureus; experiment: Antibacterial activity against vancomycin-intermediate Staphylococcus aureus isolate 454 (NRS404) by broth microdilution assay; assay type: functional; in short: as §1
[14] = test system: Staphylococcus aureus; experiment: Antibacterial activity against vancomycin-intermediate Staphylococcus aureus isolate 435 infected in neutropenic BALB/c mouse lung infection model assessed as reduction of CFU at 40 mg/kg, sc administered every 12 hrs measured after 24 hrs; further: unit not given here
[15] = test system: Staphylococcus aureus; experiment: Antibacterial activity against vancomycin-intermediate Staphylococcus aureus isolate 435 infected in neutropenic BALB/c mouse lung infection model assessed as reduction of CFU at 40 mg/kg, sc administered every 12 hrs measured after 48 hrs; further: unit not given here
[16] = test system: Staphylococcus aureus; experiment: Antibacterial activity against vancomycin-heteroresistant Staphylococcus aureus isolate 443 infected in neutropenic BALB/c mouse lung infection model assessed as reduction of CFU at 40 mg/kg, sc administered every 12 hrs measured after 24 hrs; further: unit not given here
[17] = test system: Staphylococcus aureus; experiment: Antibacterial activity against vancomycin-heteroresistant Staphylococcus aureus isolate 443 infected in neutropenic BALB/c mouse lung infection model assessed as reduction of CFU at 40 mg/kg, sc administered every 12 hrs measured after 48 hrs; further: unit not given here
[18] = test system: Staphylococcus aureus; experiment: Antibacterial activity against vancomycin-heteroresistant Staphylococcus aureus isolate 38 (Mu3) infected in neutropenic BALB/c mouse lung infection model assessed as reduction of CFU at 40 mg/kg, sc administered every 12 hrs measured after 24 hrs
[19] = test system: Staphylococcus aureus; experiment: Antibacterial activity against vancomycin-intermediate Staphylococcus aureus isolate 440 (A6298) infected in neutropenic BALB/c mouse lung infection model assessed as reduction of CFU at 40 mg/kg, sc administered every 12 hrs measured after 24 hrs
[20] = test system: Staphylococcus aureus; experiment: Antibacterial activity against vancomycin-intermediate Staphylococcus aureus isolate 453 (NRS23) infected in neutropenic BALB/c mouse lung infection model assessed as reduction of CFU at 40 mg/kg, sc administered every 12 hrs measured after 24 hrs; further: unit not given here
[21] = test system: Staphylococcus aureus; experiment: Antibacterial activity against vancomycin-intermediate Staphylococcus aureus isolate 440 (A6298) infected in neutropenic BALB/c mouse lung infection model assessed as reduction of CFU at 40 mg/kg, sc administered every 12 hrs measured after 48 hrs
[22] = test system: Staphylococcus aureus; experiment: Antibacterial activity against vancomycin-intermediate Staphylococcus aureus isolate 453 (NRS23) infected in neutropenic BALB/c mouse lung infection model assessed as reduction of CFU at 40 mg/kg, sc administered every 12 hrs measured after 48 hrs; further: unit not given here
[23] = test system: Staphylococcus aureus; experiment: Antibacterial activity against vancomycin-intermediate Staphylococcus aureus isolate 454 (NRS404) infected in neutropenic BALB/c mouse lung infection model assessed as reduction of CFU at 40 mg/kg, sc administered every 12 hrs measured after 24 hrs; further: unit not given here
[24] = test system: Staphylococcus aureus; experiment: Antibacterial activity against vancomycin-intermediate Staphylococcus aureus isolate 454 (NRS404) infected in neutropenic BALB/c mouse lung infection model assessed as reduction of CFU at 40 mg/kg, sc administered every 12 hrs measured after 48 hrs; further: unit not given here
[25] = test system: Staphylococcus aureus; experiment: Antibacterial activity against hospital-associated methicillin-resistant Staphylococcus aureus isolate 152 infected in neutropenic BALB/c mouse lung infection model assessed as reduction of CFU at 40 mg/kg, sc administered every 12 hrs measured after 24 hrs; further: unit not given here
[26] = test system: Staphylococcus aureus; experiment: Antibacterial activity against hospital-associated methicillin-resistant Staphylococcus aureus isolate 336 infected in neutropenic BALB/c mouse lung infection model assessed as reduction of CFU at 40 mg/kg, sc administered every 12 hrs measured after 24 hrs; further: unit not given here
[27] = test system: Staphylococcus aureus; experiment: Antibacterial activity against hospital-associated methicillin-resistant Staphylococcus aureus isolate 360 infected in neutropenic BALB/c mouse lung infection model assessed as reduction of CFU at 40 mg/kg, sc administered every 12 hrs measured after 24 hrs
[28] = test system: Staphylococcus aureus; experiment: Antibacterial activity against hospital-associated methicillin-resistant Staphylococcus aureus isolate 412 infected in neutropenic BALB/c mouse lung infection model assessed as reduction of CFU at 40 mg/kg, sc administered every 12 hrs measured after 24 hrs; further: unit not given here
[29] = test system: Staphylococcus aureus; experiment: Antibacterial activity against hospital-associated methicillin-resistant Staphylococcus aureus isolate 336 infected in neutropenic BALB/c mouse lung infection model assessed as reduction of CFU at 40 mg/kg, sc administered every 12 hrs measured after 48 hrs; further: unit not given here
[30] = test system: Staphylococcus aureus; experiment: Antibacterial activity against community-associated methicillin-resistant Staphylococcus aureus isolate 156 infected in neutropenic BALB/c mouse lung infection model assessed as reduction of CFU at 40 mg/kg, sc administered every 12 hrs measured after 24 hrs; further: unit not given here
[31] = test system: Staphylococcus aureus; experiment: Antibacterial activity against community-associated methicillin-resistant Staphylococcus aureus isolate 145 infected in neutropenic BALB/c mouse lung infection model assessed as reduction of CFU at 40 mg/kg, sc administered every 12 hrs measured after 24 hrs; further: unit not given here
[32] = test system: Staphylococcus aureus; experiment: Antibacterial activity against community-associated methicillin-resistant Staphylococcus aureus isolate 145 infected in neutropenic BALB/c mouse lung infection model assessed as reduction of CFU at 40 mg/kg, sc administered every 12 hrs measured after 48 hrs; further: unit not given here
[33] = test system: Staphylococcus aureus; experiment: Antibacterial activity against hospital-associated methicillin-resistant Staphylococcus aureus isolate 56 (494) infected in neutropenic BALB/c mouse lung infection model assessed as reduction of CFU at 40 mg/kg, sc administered every 12 hrs measured after 24 hrs; further: unit not given here

Row | SMILES | MIC [1] [µg/mL] | MIC [2] [µg/mL] | MIC [3] [µg/mL] | MIC [4] [µg/mL] | MIC [5] [µg/mL] | MIC [6] [µg/mL] | MIC [7] [µg/mL] | MIC [8] [µg/mL] | MIC [9] [µg/mL] | MIC [10] [µg/mL] | MIC [11] [µg/mL] | MIC [12] [µg/mL] | MIC [13] [µg/mL] | also measured
1 | CCCCCCCCCC(=O)N[C@@H](Cc1c[nH]c2ccccc12)C(=O)N[C@H](CC(N)=O)C(=O)N[C@@H](CC(=O)O)C(=O)N[C@@H]1C(=O)NCC(=O)N[C@@H](CCCN)C(=O)N[C@@H](CC(=O)O)C(=O)N[C@H](C)C(=O)N[C@@H](CC(=O)O)C(=O)NCC(=O)N[C@H](CO)C(=O)N[C@@H]([C@H](C)CC(=O)O)C(=O)N[C@@H](CC(=O)c2ccccc2N)C(=O)O[C@@H]1C | 0.5 (≈ 0.309 µM) | 0.5 (≈ 0.309 µM) | 0.5 (≈ 0.309 µM) | 0.5 (≈ 0.309 µM) | 0.5 (≈ 0.309 µM) | 0.5 (≈ 0.309 µM) | 0.5 (≈ 0.309 µM) | 0.5 (≈ 0.309 µM) | 0.5 (≈ 0.309 µM) | 0.5 (≈ 0.309 µM) | 1 (≈ 0.617 µM) | 1 (≈ 0.617 µM) | 1 (≈ 0.617 µM) | –
2 | O=C(O)c1cn(C2CC2)c2cc(N3CCNCC3)c(F)cc2c1=O [CIPROFLOXACIN] | 0.5 (≈ 1.51 µM) | 0.5 (≈ 1.51 µM) | ≥ 16 | 8 (≈ 24.1 µM) | ≥ 16 | ≥ 16 | ≥ 16 | ≥ 16 | ≥ 16 | ≥ 16 | ≥ 16 | ≥ 16 | ≥ 16 | –
3 | CCC[C@@H]1C[C@@H](C(=O)N[C@@H]([C@H]2O[C@H](SC)[C@H](O)[C@@H](O)[C@H]2O)[C@H](C)Cl)N(C)C1 [CLINDAMYCIN] | 0.125 (≈ 0.294 µM) | 0.25 (≈ 0.588 µM) | ≤ 0.5 | ≥ 8 | ≥ 8 | ≥ 8 | ≤ 0.5 | ≥ 8 | ≥ 8 | ≤ 0.5 | ≥ 8 | ≥ 8 | ≤ 0.5 | –
4 | CCCCCCCCCCNCCN[C@@]1(C)C[C@H](O[C@H]2[C@H](Oc3c4cc5cc3Oc3ccc(cc3Cl)[C@@H](O)[C@@H](NC(=O)[C@@H](CC(C)C)NC)C(=O)N[C@@H](CC(N)=O)C(=O)N[C@H]5C(=O)N[C@H]3C(=O)N[C@H](C(=O)N[C@H](C(=O)O)c5cc(O)c(CNCP(=O)(O)O)c(O)c5-c5cc3ccc5O)[C@H](O)c3ccc(c(Cl)c3)O4)O[C@H](CO)[C@@H](O)[C@@H]2O)O[C@@H](C)[C@H]1O [TELAVANCIN] | 0.25 (≈ 0.142 µM) | 0.5 (≈ 0.285 µM) | 0.5 (≈ 0.285 µM) | 0.5 (≈ 0.285 µM) | 0.5 (≈ 0.285 µM) | 0.5 (≈ 0.285 µM) | 0.5 (≈ 0.285 µM) | 0.5 (≈ 0.285 µM) | 0.5 (≈ 0.285 µM) | 1 (≈ 0.57 µM) | 1 (≈ 0.57 µM) | 1 (≈ 0.57 µM) | 1 (≈ 0.57 µM) | Activity [14]: Active; Activity [15]: inactive; Activity [16]: Active; Activity [17]: inactive; Activity [18]: Active; Activity [19]: Active; Activity [20]: Active; Activity [21]: Active; Activity [22]: Active; Activity [23]: Active; Activity [24]: Active; Activity [25]: Active; Activity [26]: Active; Activity [27]: Active; Activity [28]: Active; Activity [29]: inactive; Activity [30]: Active; Activity [31]: Active; Activity [32]: inactive; Activity [33]: Active
5 | CN(C)c1cc(NC(=O)CNC(C)(C)C)c(O)c2c1C[C@H]1C[C@H]3[C@H](N(C)C)C(O)=C(C(N)=O)C(=O)[C@@]3(O)C(O)=C1C2=O [TIGECYCLINE] | 0.25 (≈ 0.427 µM) | 0.5 (≈ 0.854 µM) | 0.125 (≈ 0.213 µM) | 0.25 (≈ 0.427 µM) | 0.5 (≈ 0.854 µM) | 0.25 (≈ 0.427 µM) | 0.25 (≈ 0.427 µM) | 0.5 (≈ 0.854 µM) | 0.25 (≈ 0.427 µM) | 0.25 (≈ 0.427 µM) | 0.125 (≈ 0.213 µM) | 0.125 (≈ 0.213 µM) | 0.125 (≈ 0.213 µM) | –
